# Measurements: ChEMBL document CHEMBL3244363, “Studies on biologically active halogenated compounds. 1. Synthesis and central nervous system depressant activity of 2-(fluoromethyl)-3-aryl-4(3H)-quinazolinone derivatives” (J Med Chem, 1979)
# Activity calls are given as the source filed them. No cut-off for these calls is given here.
# Key:
# Mus musculus [1] = assay: Induction of CNS depressant activity in ip dosed ddk mouse assessed as excitation incidence during loss of righting reflex activity over 20 secs; format: functional, organism-based; settings: Central nervous system
# Mus musculus [2] = assay: Induction of CNS depressant activity in ip dosed ddk mouse assessed as loss of righting reflex activity over 20 secs; format: functional; settings: Central nervous system
# Method in brief: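 Groups of six mice received compound ip as a suspension in CMC solution. Each mouse was laid on its back at 15, 30, 60, 90 and 120 min. The reflex was scored as lost if the animal stayed supine over 20 s. ED50 was estimated from the number of mice losing the reflex.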
# Mus musculus [3] = assay: Induction of CNS depressant activity in ip dosed ddk mouse assessed as protection against pentylenetetrazole-induced tonic extensive convulsions administered 30 mins prior to pentylenetetrazole challenge; format: functional; settings: Central nervous system
# Method in brief: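 In groups of six mice, compound was injected ip as a suspension in CMC solution. Pentylenetetrazole 125 mg/kg was given sc 30 min later. ED50 was estimated from the number of mice protected against death from tonic extensive convulsions within 1 h of the convulsant.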
# Mus musculus [4] = assay: Induction of CNS depressant activity in ip dosed ddk mouse assessed as protection against maximal electroshock-induced tonic hind limb extensor seizures administered 30 mins prior to electroshock challenge; format: functional; settings: Central nervous system
# Method in brief: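 Six mice per group were dosed ip with compound suspended in CMC solution. After 30 min, a 25 mA alternating current was delivered through corneal electrodes for 0.15 s. ED50 was estimated from the number of mice protected against the tonic hind limb extensor component.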
# [5] = Acute toxicity in ip dosed ddk mouse assessed as lethality after 72 hrs; format: organism-based; settings: in vivo
# Mus musculus [6] = assay: Induction of CNS depressant activity in ip dosed ddk mouse after 30 mins by rotating rod test; format: functional; settings: Central nervous system, 0.5 h
# Method in brief: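 Compound was given ip to groups of six mice as a suspension in CMC solution. At 30 min each mouse was set on a rotating rod (3.5 cm diameter, 14 rpm) for 1 min. ED50 was estimated from the number of mice falling off the rod twice during the test.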
SMILES,Activity (Mus musculus [1]),ED50 (Mus musculus [2]) [mg/kg],ED50 (Mus musculus [3]) [mg/kg],ED50 (Mus musculus [4]) [mg/kg],MTD at 72 h [5] [mg/kg],LD50 at 72 h [5] [mg/kg],ED50 (Mus musculus [6]) [mg/kg]
O=c1c2ccccc2nc(CF)n1-c1ccc(Cl)cc1Cl,Active,18.7,16.3,8.1,100,,
Cc1ccccc1-n1c(C)nc2ccccc2c1=O [METHAQUALONE],,31.6,36.7,35.2,,542,33.7
Cc1ccccc1-n1c(CF)nc2ccc([N+](=O)[O-])cc2c1=O,,> 150,> 150,> 150,≥ 300,,> 150
Cc1cc(Cl)ccc1-n1c(CF)nc2ccccc2c1=O,Active,18.7,16.3,14.1,,432,
Cc1ccccc1-n1c(CF)nc2ccc(N)cc2c1=O [AFLOQUALONE],,35.1,5.4,13.3,,315,15.6
O=c1c2ccccc2nc(CF)n1-c1ccccc1,,130,95.3,116,≥ 300,,98
Cc1cc(Cl)ccc1-n1c(CF)nc2cccc(Cl)c2c1=O,,> 150,88.4,> 150,≥ 300,,> 150
CC(=O)Nc1ccc2nc(CF)n(-c3ccccc3C)c(=O)c2c1,,> 150,75.2,> 150,≥ 300,,> 150
Cc1ccccc1-n1c(CF)nc2ccccc2c1=O,,19.9,26.6,25.2,,710,35.1
Cc1ccccc1-n1c(CF)nc2cccc(Cl)c2c1=O,,95.7,34.9,40.3,≥ 300,,37.6
Cc1ccccc1-n1c(CF)nc2ccc(Cl)cc2c1=O,,> 150,> 150,> 150,≥ 300,,> 150
Cc1c(Cl)cccc1-n1c(CF)nc2ccccc2c1=O,,18.4,16.1,15,,1560,15
Cc1ccccc1-n1c(C)nc2ccc(N)cc2c1=O,,28.1,8.1,25.4,,,27.9
